Data as given in ChEMBL document CHEMBL4406822, “Neuroactive Steroid N-Methyl-d-aspartate Receptor Positive Allosteric Modulators: Synthesis, SAR, and Pharmacological Activity” (J Med Chem, 2019).
The source made the active and inactive calls. No cut-off for these calls is given here.

Experiments:
[1] = biological target: T1, Glutamate NMDA receptor; GRIN1/GRIN2A (Homo sapiens, UniProt Q05586+Q12879); test: Positive allosteric modulation of recombinant human GluN1/GluN2A receptor stably expressed in HEK293 cells assessed as increase in glycine/L-glutamate-induced channel current at -70 mV holding potential by IonWork […] method; assay type: cell-based
Outline: (§1)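 Stable HEK293 lines expressing GluN1/GluN2A or GluN1/GluN2B, measured by automated whole-cell patch clamp (Ionworks Barracuda). Cells were held at -70 mV and stepped to -45 mV during agonist application (EC20 L-glutamate plus 50 µM glycine). The test article was first pre-applied alone for 5 min, then co-applied with agonist to record potentiation. Concentration-response percent potentiation gave EC50 and Emax.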

Hippocampus [2] = test: Induction of synaptic plasticity in postnatal 60 to 90 day rat brain hippocampal slice assessed as change in theta burst stimulaiton-induced field potential potentiation at 1 uM treated 20 mins prior to theta burst stimulation by electrophysiological method; assay type: functional, tissue-based
[3] = Stability in rat liver microsomes; assay type: ADME, Microsome; conditions: read-out: Stability
[4] = biological target: T1, Glutamate NMDA receptor; GRIN1/GRIN2A; test: Positive allosteric modulation of recombinant human GluN1/GluN2A receptor stably expressed in HEK293 cells assessed as increase in glycine/L-glutamate-induced channel current at -70 mV holding potential by IonWork […] method relative to control; assay type: cell-based; outline: as §1
[5] = biological target: T2, Glutamate NMDA receptor; GRIN1/GRIN2B (Homo sapiens, UniProt Q05586+Q13224); test: Positive allosteric modulation of recombinant human GluN1/GluN2B receptor stably expressed in HEK293 cells assessed as increase in glycine/L-glutamate-induced channel current at -70 mV holding potential by IonWork […] method; assay type: cell-based; outline: as §1
[6] = biological target: T2, Glutamate NMDA receptor; GRIN1/GRIN2B; test: Positive allosteric modulation of recombinant human GluN1/GluN2B receptor stably expressed in HEK293 cells assessed as increase in glycine/L-glutamate-induced channel current at -70 mV holding potential by IonWork whole cell patch clamp method relative to control
Hippocampus [7] = test: Induction of synaptic plasticity in postnatal 120 to 150 day rat brain hippocampal slice assessed as stimulation of theta burst stimulaiton-induced field potential potentiation at 1 uM treated 20 mins prior to theta burst stimulation and measured after 60 mins by electrophysiological method; assay type: functional, tissue-based
[8] = Stability in human liver microsomes; assay type: ADME, Microsome; conditions: read-out: Stability
[9] = biological target: T1, Glutamate NMDA receptor; GRIN1/GRIN2A; test: Potency index, ratio of 24(S)-hydroxycholesterol EC50 to test compound EC50 for positive allosteric modulation of recombinant human GluN1/GluN2A receptor stably expressed in HEK293 cells; assay type: cell-based
[10] = Ratio of drug level in Sprague-Dawley rat brain to plasma at 10 mg/kg, ip measured after 1 hr; assay type: ADME, organism-based; conditions: brain and plasma, read-out: BPR
[11] = Clearance in iv dosed rat; assay type: ADME, organism-based; conditions: in vivo
[12] = Oral bioavailability in rat; assay type: ADME, organism-based; conditions: in vivo
[13] = Volume of distribution at steady state in rat; assay type: ADME; conditions: in vivo, read-out: Vdss
[14] = biological target: T2, Glutamate NMDA receptor; GRIN1/GRIN2B; test: Potency index, ratio of 24(S)-hydroxycholesterol EC50 to test compound EC50 for positive allosteric modulation of recombinant human GluN1/GluN2B receptor stably expressed in HEK293 cells; assay type: cell-based
[15] = Half life in rat; assay type: ADME; conditions: in vivo
[16] = Ratio of drug level in Sprague-Dawley rat brain to plasma at 2.5 mg/kg, iv measured after 1 hr; assay type: ADME, organism-based; conditions: brain and plasma, read-out: BPR

Row | SMILES | EC50 [1] [nM] | Activity (Hippocampus [2]) | microsomal CLint [3] [µL/min/mg] | Emax [4] [%] | EC50 [5] [nM] | Emax [6] [%] | Activity (Hippocampus [7]) | microsomal CLint [8] [µL/min/mg] | Ratio EC50 [9] | Kp at 1 h [10] | clearance [11] [mL/min/kg] | bioavailability [12] [%] | Vd [13] [L/kg] | Ratio EC50 [14] | half-life [15] [h] | Kp at 1 h [16]
1 | C[C@H](CCC(C)(C)O)[C@H]1CC[C@H]2[C@@H]3CC=C4C[C@@H](O)CC[C@]4(C)[C@H]3CC[C@]12C | 180 | inactive | 30 | 110 | 410 | 140 | Active | 10 |  |  |  |  |  |  |  | 
2 | C[C@H](CC[C@H](O)C1CC1)[C@H]1CC[C@H]2[C@@H]3CC=C4C[C@@](C)(O)CC[C@]4(C)[C@H]3CC[C@]12C | 320 |  | 28 | 230 | 170 | 150 |  | < 10 |  |  |  |  |  |  |  | 
3 | CC(C)[C@@H](O)CC[C@@H](C)[C@H]1CC[C@H]2[C@@H]3CC=C4C[C@@](C)(O)CC[C@]4(C)[C@H]3CC[C@]12C | 33 |  | 28 | 200 | 13 | 230 |  | < 10 | 4 | 1.3 | 51.7 | 15 | 3.7 | > 10 | 1.6 | 
4 | CC(O)CC[C@@H](C)[C@H]1CC[C@H]2[C@@H]3CC=C4C[C@@H](O)CC[C@]4(C)[C@H]3CC[C@]12C (some centres undefined) | 320 |  | 17 | 150 | 140 | 180 |  | 7 |  |  |  |  |  |  |  | 
5 | C[C@H](O)CC[C@@H](C)[C@H]1CC[C@H]2[C@@H]3CC=C4C[C@@](C)(O)CC[C@]4(C)[C@H]3CC[C@]12C | > 10000 |  | 56 |  | 3000 | 50 |  | < 10 |  |  |  |  |  |  |  | 
6 | CC(C)(O)CCC[C@H]1CC[C@H]2[C@@H]3CC=C4C[C@@](C)(O)CC[C@]4(C)[C@H]3CC[C@]12C | 550 |  |  | 120 | 160 | 120 |  |  |  |  |  |  |  |  |  | 
7 | C[C@@H](CCC(C)(C)O)[C@H]1CC[C@H]2[C@@H]3CC=C4C[C@@](C)(O)CC[C@]4(C)[C@H]3CC[C@]12C | > 10000 |  |  |  | > 10000 |  |  |  |  |  |  |  |  |  |  | 
8 | C[C@H](CCC(C)(C)O)[C@H]1CC[C@H]2[C@@H]3CC=C4C[C@](C)(O)CC[C@]4(C)[C@H]3CC[C@]12C | > 10000 |  |  |  | 3900 | 160 |  |  |  |  |  |  |  |  |  | 
9 | C[C@H](CC[C@@H](C)O)[C@H]1CC[C@H]2[C@@H]3CC=C4C[C@@](C)(O)CC[C@]4(C)[C@H]3CC[C@]12C | > 10000 |  | 67 |  | > 10000 |  |  | 11 |  |  |  |  |  |  |  | 
10 | CC[C@H](O)CC[C@@H](C)[C@H]1CC[C@H]2[C@@H]3CC=C4C[C@@](C)(O)CC[C@]4(C)[C@H]3CC[C@]12C | 100 |  | 10 | 250 | 84 | 160 |  | 15 |  |  |  |  |  |  |  | 
11 | C[C@H](CCCO)[C@H]1CC[C@H]2[C@@H]3CC=C4C[C@@H](O)CC[C@]4(C)[C@H]3CC[C@]12C | 3000 |  | 25 | 290 | > 10000 |  |  | 13 |  |  |  |  |  |  |  | 
12 | CC(C)[C@H](O)CC[C@@H](C)[C@H]1CC[C@H]2[C@@H]3CC=C4C[C@@](C)(O)CC[C@]4(C)[C@H]3CC[C@]12C | 120 |  | 11 | 200 | 190 | 230 |  | < 10 |  | 0.8 | 38.3 | 25 | 3.1 |  | 2.2 | 
13 | C[C@H](CC(C)(C)O)[C@H]1CC[C@H]2[C@@H]3CC=C4C[C@@H](O)CC[C@]4(C)[C@H]3CC[C@]12C | > 10000 |  | 63 |  | > 10000 |  |  | 18 |  |  |  |  |  |  |  | 
14 | C[C@H](CCCC(C)(C)O)[C@H]1CC[C@H]2[C@@H]3CC=C4C[C@@H](O)CC[C@]4(C)[C@H]3CC[C@]12C | > 10000 |  | 31 |  | > 10000 | 67 |  | 23 |  |  | 41.7 | 6 | 1.2 |  | 0.38 | 
15 | C[C@@H]([C@H]1CC[C@H]2[C@@H]3CC=C4C[C@@H](O)CC[C@]4(C)[C@H]3CC[C@]12C)C(C)(C)O | > 10000 |  | 48 |  | > 10000 |  |  | 6 |  |  |  |  |  |  |  | 
16 | C[C@H](CCC1(O)CC1)[C@H]1CC[C@H]2[C@@H]3CC=C4C[C@@](C)(O)CC[C@]4(C)[C@H]3CC[C@]12C | 80 |  | 23 | 300 | 410 | 180 |  | 6 |  |  |  |  |  |  |  | 
17 | COC(C)(C)CC[C@@H](C)[C@H]1CC[C@H]2[C@@H]3CC=C4C[C@@](C)(O)CC[C@]4(C)[C@H]3CC[C@]12C | > 10000 |  |  |  | > 10000 |  |  |  |  |  |  |  |  |  |  | 
18 | C[C@H](CC[C@H](O)C(F)(F)F)[C@H]1CC[C@H]2[C@@H]3CC=C4C[C@@](C)(O)CC[C@]4(C)[C@H]3CC[C@]12C | 220 |  | 12 | 260 | 110 | 170 |  | 4 |  |  |  |  |  |  |  | 
19 | CC[C@@H](O)CC[C@@H](C)[C@H]1CC[C@H]2[C@@H]3CC=C4C[C@@](C)(O)CC[C@]4(C)[C@H]3CC[C@]12C | 420 |  | 25 | 220 | 30 | 130 |  | < 10 |  |  |  |  |  |  |  | 
20 | C[C@H](CC[C@H](O)C1CCC1)[C@H]1CC[C@H]2[C@@H]3CC=C4C[C@@](C)(O)CC[C@]4(C)[C@H]3CC[C@]12C | 120 |  | 31 | 300 | 120 | 530 |  | < 10 |  |  |  |  |  |  |  | 
21 | CC(C)[C@H](O)CC[C@@H](C)[C@H]1CC[C@H]2[C@@H]3CC=C4C[C@@H](O)CC[C@]4(C)[C@H]3CC[C@]12C | 37 |  | 93 | 220 | 55 | 140 |  | 28 |  |  |  |  |  |  |  | 
22 | C[C@H](CC[C@@H](O)C1CC1)[C@H]1CC[C@H]2[C@@H]3CC=C4C[C@@](C)(O)CC[C@]4(C)[C@H]3CC[C@]12C | 77 |  | 20 | 220 | 190 | 280 |  | 10 |  | 3.2 | 68.3 |  | 4.4 |  | 1.8 | 
23 | C[C@H](CC[C@@H](O)C1CCC1)[C@H]1CC[C@H]2[C@@H]3CC=C4C[C@@](C)(O)CC[C@]4(C)[C@H]3CC[C@]12C | 270 |  | 25 | 250 | 270 | 410 |  | < 10 |  |  | 88.3 | 18 | 2.9 |  | 0.84 | 
24 | C[C@H](CC[C@@H](O)C(F)(F)F)[C@H]1CC[C@H]2[C@@H]3CC=C4C[C@@](C)(O)CC[C@]4(C)[C@H]3CC[C@]12C | 30 |  | 9 | 150 | 310 | 230 |  | 3 |  |  | 31.7 | 70 | 2.8 |  | 1.9 | 1
25 | C[C@H](CCC1(O)CC1)[C@H]1CC[C@H]2[C@@H]3CC=C4C[C@@H](O)CC[C@]4(C)[C@H]3CC[C@]12C | 900 |  | 35 | 280 | 310 | 280 |  | 10 |  |  |  |  |  |  |  | 
